Screening results (PubChem)
hERG rescue – shields human hERG channel from block by proarrhythmic agents; Q12809; activation (rescue from dofetilide block), less the hit threshold, % at 10 µM; AID 1511; 310,000 compounds, 0.51% hits; CHO-hERG, FluxOR thallium flux, dofetilide IC70 present;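 active = activation above the mean of controls blocked by dofetilide plus 5 SD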;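 note: thallium influx through hERG after potassium depolarization seen as dye fluorescence rise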
KCNQ1 block – inhibitors of human KCNQ1 potassium channel. P51787. CHO-K1 KCNQ1, FluxOR thallium flux fluorescence; active compounds read high. 310,000 compounds, 1.3% hits. B-score at 10 µM;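 active = compounds whose thallium flux B-score, printed positive for inhibition, exceeds three library SD while starting fluorescence stays within three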;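 note: channel opened by potassium depolarization with thallium stimulus after 20 min compound exposure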
Target sequence (P51787 whole entry, looked up): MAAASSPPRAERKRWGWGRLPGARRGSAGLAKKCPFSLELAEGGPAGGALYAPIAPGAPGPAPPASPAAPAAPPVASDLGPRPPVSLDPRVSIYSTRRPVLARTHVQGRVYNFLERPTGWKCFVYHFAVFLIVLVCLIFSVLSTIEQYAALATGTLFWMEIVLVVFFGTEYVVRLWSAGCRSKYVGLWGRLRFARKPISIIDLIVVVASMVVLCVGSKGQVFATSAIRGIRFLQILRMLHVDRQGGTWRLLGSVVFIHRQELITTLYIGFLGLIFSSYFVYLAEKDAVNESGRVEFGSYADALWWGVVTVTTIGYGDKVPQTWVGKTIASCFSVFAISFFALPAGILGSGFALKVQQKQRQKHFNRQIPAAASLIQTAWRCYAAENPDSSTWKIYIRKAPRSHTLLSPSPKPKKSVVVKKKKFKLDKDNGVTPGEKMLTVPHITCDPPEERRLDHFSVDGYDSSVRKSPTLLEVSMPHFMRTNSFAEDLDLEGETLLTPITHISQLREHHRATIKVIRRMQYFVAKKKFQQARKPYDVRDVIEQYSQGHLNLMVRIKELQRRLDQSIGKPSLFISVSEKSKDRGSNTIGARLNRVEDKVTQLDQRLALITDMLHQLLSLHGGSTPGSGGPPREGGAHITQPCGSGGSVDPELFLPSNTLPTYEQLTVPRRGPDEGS
KCNQ1 act – potentiates or activates the human KCNQ1 potassium channel; P51787; CHO-K1 KCNQ1, thallium flux FluxOR fluorescence; active compounds read high; B-score at 10 µM; 310,000 compounds, 0.35% hits; AID 2648;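 active = fluorescence ratio B-score, a plate-corrected score, at least three library SD, with initial intensity B-score within 5 SD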
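Test system: CHO-K1 cells stably expressing KCNQ1 / Medium: assay buffer / Also added: depolarizing K+/Tl+ stimulus, K2SO4 and Tl2SO4 each 12.5 mM in 5x stock / Incubation: 90 min dye loading and 20 min compound exposure, both at room temperature / Signal: thallium influx via FluxOR fluorescence, kinetic imaging / Evaluation: B score of baseline-normalized fluorescence ratio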
KCNK9 block – blocks the human KCNK9 two-pore domain potassium channel | HEK293 KCNK9, FluxOR thallium flux fluorescence; active compounds read low | B-score at 10 µM | 310,000 compounds, 1.2% hits | AID 488922;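 active = ratio B-score over 3 SD below the library mean, with starting fluorescence within 5 SD of its mean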;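 note: negative B-score means less thallium flux so channel inhibition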
Cl transport mod – KCC2 (human) Cl- transport modulation | Q9H2X9 | KCC2 cells, thallium flux FluoZin-2 fluorescence | B-score of Tl+ flux slope (higher = more flux/activation; lower = inhibition) at 10 µM | 190,000 compounds, 2.2% hits | AID 1456;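 active = thallium flux slope and its plate-corrected score both differing from the plate sample mean at a set confidence after two filtering rounds, in either direction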;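 note: slope of fluorescence scaled to starting intensity during 10 to 20 s after thallium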
KCNK3 block – human KCNK3 channel inhibition, primary screen; B-score at 10 µM; CHO-KCNK3 thallium flux, FluxOR fluorescence; active compounds read low; 340,000 compounds, 0.84% hits; O14649; AID 602410;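 active = B-score under library mean minus 4 SD, starting fluorescence ratio at most library mean plus 5 SD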;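 note: more negative B-score means stronger inhibition of thallium flux through KCNK3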
KCNQ1 block val – confirmation of human KCNQ1 potassium channel inhibitors; inhibition, % at 10 µM; AID 588353; shares compounds with KCNQ1 block; KCNQ1 cell line, FluxOR thallium flux fluorescence; 1,600 compounds, 93% hits;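 active = primary screen active, with duplicate mean exceeding buffer control mean plus 3 SD of buffer wells, cut at about 28% in these data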
CHO KCNQ1 ctr – KCNQ1 inhibitor counter-screen hit in parental CHO cells | parental CHO-K1, FluxOR thallium flux fluorescence ratio; active compounds read low; zero means no signal rise above baseline | AID 588366 | 1,600 compounds, 21% hits | fluorescence ratio (Tl flux) at 10 µM | shares compounds with KCNQ1 block;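 active = mean of duplicate thallium-flux fluorescence ratios in parental host cells more than 5 SD below the buffer control mean, cut at about 0.38 in these data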;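 note: ratio is peak minus minimum fluorescence divided by baseline fluorescence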
KCNQ1 ephys val – blocks human KCNQ1 current in automated patch clamp | shares compounds with KCNQ1 block | AID 624120 | 490 compounds, 20% hits | KCNQ1-CHO cells | calls only at 10 µM;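 active = KCNQ1 current drop exceeding 3 SD of negative control wells, seen in both duplicate runs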;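 note: steady state current during a 2 s step from -80 to +40 mV; negative values mean current inhibition and positive values mean potentiation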
KCNQ2 inh – rat KCNQ2 inhibition in KCNQ1 inhibitor specificity screen | shares compounds with KCNQ1 block | KCNQ2 cells, FluxOR thallium flux fluorescence | inhibition, % at 10 µM | 1,600 compounds, 71% hits | AID 651746;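 active = mean percent inhibition of the KCNQ2 thallium signal more than 5 SD above the buffer-only control wells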;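 note: KCNQ2 expressed in CHO cells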
KCNQ1-KCNE1 inh – human KCNQ1/KCNE1 inhibition in KCNQ1 specificity screen; shares compounds with KCNQ1 block; 1,600 compounds, 77% hits; KCNQ1/KCNE1 cells, FluxOR thallium flux fluorescence; inhibition, % at 10 µM; AID 652147;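 active = mean percent inhibition of duplicate wells above the buffer-only control mean plus 3 SD of those controls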
Hits are given with their value; 0 = inactive; - = not tested or not shown; + = active, no number. Sampled rows, rich in hits. Any-hit rate of the full collection: about 4.1%.

SMILES	hERG rescue	KCNQ1 block	KCNQ1 act	KCNK9 block	Cl transport mod	KCNK3 block	KCNQ1 block val	CHO KCNQ1 ctr	KCNQ1 ephys val	KCNQ2 inh	KCNQ1-KCNE1 inh
COC(=O)c1ccccc1NC(=O)C1CCCN(S(=O)(=O)c2ccc(OC)cc2)C1 (configuration not stated)	0	0	0	0	0	0	-	-	-	-	-
CCOc1ccc2nc(NC3=NC(C)(C)C=C(C)N3)nc(C)c2c1	0	10	0	0	0	0	88	0	-	0	92%
CN(C)CCNC(=S)Nc1ccc(Br)cc1	0	0	0	0	0	0	-	-	-	-	-
CCCCOc1ccc(Cc2c(Cl)nc(SC)nc2N2CCOCC2)cc1	0	7	0	0	0	0	63	0	-	102%	68%
CC(=O)NC12CC3CC(C1)CC(C(=O)Nc1nc4ccc(F)cc4s1)(C3)C2	0	7	0	0	-	0	92.5	0	+	65.3%	85.0%
COc1ccc(C(=O)NC(=S)N2CCNC(=O)C2)cc1Br	0	0	0	0	0	0	-	-	-	-	-
Cc1cccc(C(=O)OC(C)C(=O)Nc2ccc(S(=O)(=O)N3CCCC3)cc2)c1O (configuration not stated)	0	10	0	0	-	0	136	0.38	-	117%	178%
CCS(=O)(=O)c1ncc(Cl)c(C(=O)Nc2ccccc2OC)n1	0	11	0	0	-	0	73.0	0	-	63.3%	66.5%
O=C(Nc1ccc(-c2cccc(F)c2)cc1)C1CCCN(Cc2ccccn2)C1 (configuration not stated)	0	6	0	0	-	0	44	0	-	86%	64%
Cc1sc2ncnc(SCC(=O)c3ccc(Cl)s3)c2c1C	0	0	0	0	0	-	-	-	-	-	-
CC(C)(C)N(Cc1ccccc1)C(=O)COC(=O)C1CC(=O)N(Cc2ccccc2)C1 (configuration not stated)	-	-	-	-	-	0	-	-	-	-	-
O=C(Nc1ccc(CN2CCCCC2)cc1)c1c(F)c(F)c(F)c(F)c1F	0	6	0	0	0	0	74	0	-	0	44%
CCc1ccc(OCC(=O)Nc2ccc3[nH]ncc3c2)cc1	0	0	0	0	-	0	-	-	-	-	-
O=C(Nc1ccc(F)cc1)Nc1nnc(Cc2ccccc2F)s1	0	0	0	0	-	0	-	-	-	-	-
CC(C)(C)NCC(=Cc1ccccc1)C(=O)c1ccccc1	-	-	-	-	-	0	-	-	-	-	-
COc1ccc(N=c2cc(-c3ccc(OC)cc3)oc3ccccc23)cc1	0	12	0	0	0	0	147	0.36	-	0	+
O=c1c2ccccc2oc2c1oc1ccccc12	-	-	-	-	-	0	-	-	-	-	-
Cc1c(C(=O)Nc2nnc(C(F)(F)F)s2)oc2ccccc12	0	7	0	0	-	0	69	0	-	0	0
CC(=O)OCC(=O)[C@@]12OC(C)(C)O[C@@H]1C[C@H]1[C@@H]3C[C@H](F)C4=CC(=O)C=C[C@]4(C)[C@@]3(F)[C@@H](O)C[C@@]12C	0	0	0	0	0	-	-	-	-	-	-
Cc1ccc(C)c(NC(=S)NCCSc2ccc(Cl)cc2)c1	0	8	0	0	0	0	122	0	0	90%	122%
Nc1ccc(-c2c3ccc(=O)cc-3oc3cc(O)ccc23)cc1C(=O)O	0	24	0	0	-	0	+	0.0075	-	0	0
